Test results from ChEMBL document CHEMBL1759881, “Synthesis and anti-inflammatory activity of ent-kaurene derivatives” (Eur J Med Chem, 2011).

Legend:
RAW264.7 = experiment: Antiinflammatory activity in mouse RAW264.7 cells assessed as inhibition of LPS-induced nitric oxide release pretreated for 15 mins before LPS challenge measured after 24 hrs by Griess method; assay type: functional, cell-based
Procedure, shortened: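 RAW 264.7 cells pre-incubated 15 min with compound (1–25 range in the table; 1, 5, 10, 25, 50 for dose-response) or DMSO vehicle, then LPS 250 ng/ml for 24 h. Nitrite in supernatant measured by Griess reagent, absorbance at 548 nm against NaNO2 standard. IC50 is the concentration giving 50% inhibition of NO release. Means ± SD of three independent experiments in triplicate.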

[1] = Cytotoxicity against LPS-stimulated mouse RAW264.7 cells assessed as cell viability at 1 to 25 uM pretreated for 15 mins before LPS challenge measured after 24 hrs by MTT assay; assay type: cell-based; details: LPS-stimulated RAW264.7 cells, read-out: Activity
Procedure, shortened: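 RAW 264.7 cells plated at 10⁵ cells/well, treated with compound at 1–25 in the presence of LPS 250 ng/ml for 24 h. MTT then added for 4 h at 37 °C, formazan extracted in DMSO, absorbance read at 540 nm. Viability expressed relative to untreated controls. Triplicate wells, at least three independent experiments.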

Row | IC50 (RAW264.7) [µM] | Structure (SMILES) | viability at 24 h, up to 25 µM [1] [%] | inhibition (RAW264.7)
1 | > 25 | C=C1[C@@H]2CC[C@H]3[C@]4(C)CCC[C@@](C)(C(=O)Nc5ccccc5)[C@H]4CC[C@]3(C2)[C@H]1OC(C)=O | 85 | 
2 | > 25 | C=C1C[C@@]23CC[C@H]4[C@@](C)(CCC[C@@]4(C)C(=O)OC[Si](C)(C)C)[C@@H]2CC[C@@H]1C3 | 95 | 
3 | > 25 | C=C1[C@@H]2CC[C@H]3[C@]4(C)CCC[C@@](C)(C(=O)O)[C@H]4CC[C@]3(C2)[C@H]1OC(C)=O | 58 | 
4 | > 25 | C=C1C[C@@]23CC[C@@H]4[C@](C)(COS(=O)OC[C@]5(C)CCC[C@]6(C)[C@@H]5CC[C@]57CC(=C)[C@H](CC[C@H]56)C7)CCC[C@@]4(C)[C@@H]2CC[C@@H]1C3 | 99 | 
5 | > 25 | COC(=O)[C@]1(C)CCC[C@@]2(C)[C@@H]3CC[C@@H]4C[C@@]3(CC[C@@H]21)C(=O)OC4=O | 95 | 
6 | 5 | C=C1C[C@@]23CC[C@@H]4[C@](C)(C(=O)OC)CCC[C@@]4(C)C2=CC[C@@H]1C3 [GRANDIFLORENIC ACID METHYL ESTER] | 100 | Dose-dependent effect
7 | 12 | C[C@@]12CCC[C@@](C)(C(=O)OCc3ccccc3)[C@H]1CC[C@]13CC(=O)[C@H](CC[C@H]12)C3 | 95 | 
8 | 5 | COC(=O)[C@]1(C)CCC[C@@]2(C)[C@@H]3CC[C@@H]4C[C@]3(C=C4C=O)CC[C@@H]21 | 76 | 
9 | 14 | COC(=O)[C@]1(C)CCC[C@@]2(C)[C@@H]3CC[C@@H]4C[C@@]3(CC[C@@H]21)[C@H]1O[C@@]41C | 95 | 
10 | > 25 | C=C1[C@H]2CC3=C([C@H](C2)[C@@H]1O)[C@]1(C)CCC[C@@](C)(C(=O)OC)[C@H]1CC3 | 30 | 
11 | > 25 | C=C1[C@@H]2CC[C@H]3[C@]4(C)CCC[C@@](C)(C(=O)OC)[C@H]4CC[C@]3(C2)[C@H]1OC(=O)CCCCCCCCCCC | 95 | 
12 | > 25 | COC(=O)[C@]1(C)CCCC2(C)[C@@H]3CC[C@@H]4C[C@@]3(CC[C@@H]21)C[C@]41CO1 (stereo partly specified) | 90 | 
13 | > 25 | C[C@@]12CCC[C@@](C)(C(=O)OCc3ccccc3)[C@H]1CC[C@]13CC(=O)O[C@H](CC[C@H]12)C3 | 50 | 
14 | > 25 | COC(=O)[C@]1(C)CCC[C@@]2(C)[C@@H]3CC[C@@H]4C[C@@]3(CC[C@@H]21)[C@@H](OC(C)=O)C4=O | 99 | 
15 | > 25 | C=C1[C@@H]2CC[C@H]3[C@]4(C)CCC[C@@](C)(C(=O)OC)[C@H]4CC[C@]3(C2)[C@H]1OC(C)=O | 40 | 
16 | > 25 | COC(=O)[C@]1(C)CCC[C@@]2(C)[C@@H]3CC[C@@H]4C[C@]3(C=C4/C=N/O)CC[C@@H]21 | 99 | 
17 | 10 | COC(=O)[C@]1(C)CCC[C@@]2(C)C3=CC[C@@H]4C[C@@]3(CC[C@H]12)C[C@]4(O)COC(=O)c1ccco1 | 99 | 
18 | > 25 | COC(=O)[C@]1(C)CCC[C@@]2(C)[C@@H]3CC[C@@H]4C[C@@]3(CC[C@@H]21)C[C@H]4/C=N/O | 25 | 
19 | 10 | C=C1C(=O)[C@@]23CC[C@@H]4[C@](C)(C(=O)OC)CCC[C@@]4(C)C2=CC[C@@H]1C3 | 50 | 
20 | 17 | COC(=O)[C@]1(C)CCC[C@@]2(C)[C@@H]3CC[C@@H]4C[C@@]3(CC[C@@H]21)C[C@@]41COS(=O)O1 (stereo partly specified) | 95 | 
21 | > 25 | COC(=O)[C@]1(C)CCC[C@@]2(C)[C@@H]3CC[C@@H]4C[C@@]3(CC[C@@H]21)C[C@]4(C)Cl | 82 | 
22 | > 25 | C=C1C[C@@]23CC[C@H]4[C@@](C)(CCC[C@@]4(C)C(=O)OCc4ccccc4)[C@@H]2CC[C@@H]1C3 [KAURENOIC ACID BENZYL ESTER] | 46 | 
23 | > 25 | COC(=O)[C@]1(C)CCC[C@@]2(C)[C@@H]3CC[C@@H]4C[C@@]3(CC[C@@H]21)C[C@]4(C)OC | 90 | 
24 | > 25 | C=C1C[C@@]23CC[C@@H]4[C@](C)(CO)CCC[C@@]4(C)C2=CC[C@@H]1C3 | 50 | 
25 | > 25 | COC(=O)[C@]1(C)CCC[C@@]2(C)[C@@H]3CC[C@@H]4C[C@]3(C=C4C)CC[C@@H]21 | 100 | 

Row | IC50 (RAW264.7) [µM] | Structure (SMILES) | viability at 24 h, up to 25 µM [1] [%] | inhibition (RAW264.7)
26 | 10 | C=C1C[C@@]23CC[C@@H]4[C@](C)(CO)CCC[C@@]4(C)[C@@H]2CC[C@@H]1C3 | 80 | 
27 | 15 | C=C1C[C@@]23CC[C@@H]4C(C)(C(=O)O)CCC[C@@]4(C)C2=CC[C@@H]1C3 (stereo partly specified) | 90 | 
28 | 12 | C=C1C[C@@]23CC[C@@H]4[C@](C)(COC(C)=O)CCC[C@@]4(C)[C@@H]2CC[C@@H]1C3 | 99 | 
29 | > 25 | C[C@@]1(CO)CCC[C@]2(C)[C@@H]1CC[C@@]13C[C@@H](CC[C@H]12)[C@@](C)(O)C3 | 95 | 
30 | 25 | COC(=O)[C@]1(C)CCC[C@@]2(C)C3=CC[C@@H]4C[C@]3(C=C4C=O)CC[C@H]12 | 18 | 
31 | 5 | C=C1[C@@H]2CC[C@H]3[C@]4(C)CCC[C@@](C)(C(=O)OC)[C@H]4CC[C@]3(C2)[C@H]1O | 97 | Dose-dependent effect
32 | > 25 | COC(=O)[C@]1(C)CCC[C@@]2(C)[C@@H]3CC[C@@H]4C[C@@]3(CC[C@@H]21)C[C@]41COS(=O)O1 (stereo partly specified) | 60 | 
33 | 5 | C[C@@]12CCC[C@@](C)(C(=O)OC[Si](C)(C)C)[C@H]1CC[C@]13CC(=O)O[C@H](CC[C@H]12)C3 | 95 | Dose-dependent effect
34 | > 25 | COC(=O)[C@]1(C)CCCC2(C)[C@@H]3CC[C@@H]4C[C@@]3(CC[C@@H]21)C[C@@]41CO1 (stereo partly specified) | 66 | 
35 | > 25 | COC(=O)[C@]1(C)CCC[C@]2(C)[C@@H]1CC[C@@]13C[C@@H](C[C@@H]4O[C@@]412)[C@]1(CO1)C3 | 99 | 
36 | > 25 | C=C1[C@@H]2CC[C@H]3[C@]4(C)CCC[C@@](C)(C(=O)O)[C@H]4CC[C@]3(C2)[C@H]1O | 100 | 
37 | > 25 | C=C1C[C@@]23CC[C@@H]4[C@](C)(C(=O)OCc5ccccc5)CCC[C@@]4(C)C2=CC[C@@H]1C3 [GRANDIFLORENIC ACID BENZYL ESTER] | 23 | 
38 | > 25 | COC(=O)[C@]1(C)CCC[C@@]2(C)[C@@H]3CC[C@@H]4C[C@@]3(CC[C@@H]21)[C@@H](O)C4=O | 95 | 
39 | > 25 | C=C1[C@@H]2CC=C3[C@@](CC[C@@H]4[C@](C)(C(=O)OC)CCC[C@@]34C)(C2)[C@H]1OC(C)=O | 50 | 
40 | 25 | COC(=O)[C@]1(C)CCC[C@@]2(C)[C@@H]3CC[C@@H]4C[C@@]3(CC[C@@H]21)C[C@]4(C)O | 52 | 
41 | 10 | C=C1C[C@@]23CC[C@@H]4[C@](C)(COC(C)=O)CCC[C@@]4(C)C2=CC[C@@H]1C3 | 90 | 
42 | > 25 | COC(=O)[C@]1(C)CCC[C@@]2(C)[C@@H]3CC[C@@H]4C[C@@]3(CC[C@@H]21)C(=O)[C@@]41CCN=N1 | 48 | 
43 | 25 | C=C1C[C@@]23CC[C@H]4[C@@](C)(CCC[C@@]4(C)C(=O)OC)[C@@H]2CC[C@@H]1C3 [KAURENOIC ACID METHYL ESTER] | 90 | 
44 | 4 | C=C1C(=O)[C@@]23CC[C@H]4[C@@](C)(CCC[C@@]4(C)C(=O)OC)[C@@H]2CC[C@@H]1C3 | 32 | 
45 | > 25 | COC(=O)[C@]1(C)CCC[C@@]2(C)C3=CC[C@@H]4C[C@@]3(CC[C@H]12)C[C@]4(O)CO | 35 | 
46 | > 25 | COC(=O)[C@]1(C)CCC[C@@]2(C)C3=CC[C@@H]4C[C@@]3(CC[C@H]12)C[C@H]4C | 95 | 
47 | > 25 | COC(=O)[C@]1(C)CCC[C@@]2(C)[C@@H]3CC[C@@H]4C[C@@]3(CC[C@@H]21)C[C@H]4C [DIHYDRO KAURENOIC ACID METHYL ESTER] | 72 | 
48 | > 25 | COC(=O)[C@]1(C)CCC[C@@]2(C)[C@@H]3CC[C@@H]4C[C@@]3(CC[C@@H]21)CC4=O | 98 | 
49 | 5 | COC(=O)[C@]1(C)CCC[C@@]2(C)[C@@H]3CC[C@@H]4C[C@@]3(CC[C@@H]21)C[C@@]4(O)CO | 69 | 
